{"data": "Published values from different studies", "effect on": "metabolic stability", "species": "human", "sample": "liver microsomes", "note": "Compare with care: the assays were run in different laboratories."}
{"SMILES": "COc1cc2[nH]c(C)c(-c3ccc(S(=O)(=O)N(C)C)cc3)c(=O)c2cc1Cl", "conditions": "1 µM", "microsomal CLint": "17 µL/min/mg"}
{"SMILES": "Cc1cnc(Nc2ccnc3ccc(-c4ccc(S(=O)(=O)N5CCOCC5)cc4)cc23)s1", "microsomal CLint": "76.3 µL/min/mg"}
{"SMILES": "CC(C)CCN(c1ccc(F)cc1)c1c(-c2ccccn2)nc2ccccn12", "conditions": "3 µM, pH 7.4", "microsomal CLint": "110 µL/min/mg"}
{"SMILES": "Cc1nnc(Nc2ccnc3ccc(-c4ccc(S(=O)(=O)N5CCOCC5)cc4)cc23)nc1C", "microsomal CLint": "114 µL/min/mg"}
{"SMILES": "COc1ccc(CNc2c(CO)cnc3c(C4CC4)cc(C#N)cc23)cc1Cl", "microsomal CLint": "80 µL/min/mg"}
{"SMILES": "CCOC(=O)c1c(-c2cc(F)cc(OC)c2)[nH]c2cc(OC)c(F)cc2c1=O", "conditions": "19.8 µM, pH 7.4", "microsomal CLint": "50 µL/min/mg"}
{"SMILES": "c1ccc(-c2nc3n(c2-c2ccncc2)CCC3)nc1", "conditions": "3 µM, pH 7.4", "microsomal CLint": "26 µL/min/mg"}
{"SMILES": "O=C(C1CCSCC1)N1CC(=O)N2CCc3ccccc3[C@@H]2C1", "conditions": "0.1 µM, pH 7.4", "microsomal CLint": "28 µL/min/mg"}
{"SMILES": "COc1cccc(-c2nc3ccccn3c2Nc2ccc(F)cc2)n1", "conditions": "3 µM, pH 7.4", "microsomal CLint": "137 µL/min/mg"}
{"SMILES": "COc1cc2[nH]c(C)c(-c3ccc(N4CCN(C)CC4)nc3)c(=O)c2cc1Cl", "conditions": "1 µM", "microsomal CLint": "34 µL/min/mg"}
{"SMILES": "COc1cc(OC)cc(-c2c(-c3ccccn3)nc3n2CCC3)c1", "conditions": "3 µM, pH 7.4", "microsomal CLint": "53 µL/min/mg"}
{"SMILES": "Oc1cccc(-c2nc(N3CCC(c4ccccn4)C3)c3ccccc3n2)c1 (stereo not shown)", "microsomal CLint": "165 µL/min/mg"}
{"SMILES": "Cc1noc(C)c1Nc1ccnc2ccc(-c3ccc(S(=O)(=O)N4CCOCC4)cc3)cc12", "microsomal CLint": "78.2 µL/min/mg"}
{"SMILES": "COc1cc2[nH]c(C)c(-c3ccc(COc4ccccc4)cc3)c(=O)c2cc1Cl", "conditions": "1 µM", "microsomal CLint": "22 µL/min/mg"}
{"SMILES": "Fc1ccccc1-c1nc(N2CCC(c3ccccn3)C2)c2ccccc2n1 (stereo not shown)", "microsomal CLint": "186 µL/min/mg"}
{"SMILES": "CCN(CC)CCNC(=O)c1c(C)[nH]c(/C=C2\\C(=O)Nc3ccc(F)cc32)c1C", "conditions": "1 µM, pH 7.4", "microsomal CLint": "19 µL/min/mg"}
{"SMILES": "CCn1cc2c(N3CCC(c4ccccn4)C3)nc(-c3ccccn3)nc2n1 (stereo not shown)", "microsomal CLint": "< 1 µL/min/mg"}
{"SMILES": "Cc1cc(Nc2ccc(S(F)(F)(F)(F)F)cc2)n2nc(C(F)(F)F)nc2n1", "conditions": "1 µM, pH 7.4", "microsomal CLint": "< 6 µL/min/mg"}
{"SMILES": "O=[N+]([O-])c1ccc(Nc2ccnc3ccc(-c4ccc(S(=O)(=O)N5CCOCC5)cc4)cc23)cn1", "microsomal CLint": "106 µL/min/mg"}
{"SMILES": "CN(C)C(=O)c1ccc(-c2c(-c3ccccn3)nc3n2CCC3)cc1", "conditions": "3 µM, pH 7.4", "microsomal CLint": "< 3 µL/min/mg"}
{"SMILES": "CCOCCOc1ccnc2ccc(-c3ccc(S(=O)(=O)N4CCOCC4)cc3)cc12", "microsomal CLint": "> 300 µL/min/mg"}
{"SMILES": "Cc1cc(Nc2ccc(C(F)(F)F)cc2)c2ccccc2n1", "microsomal CLint": "4.8 µL/min/mg"}
{"SMILES": "O=C(Nc1ccc2c(c1)B(O)OC2)Nc1ccc(F)c(C(F)(F)F)c1", "microsomal CLint": "13 µL/min/mg"}
{"SMILES": "CN(c1ccc(F)cc1)c1c(-c2ccc(F)cn2)nc2ccccn12", "conditions": "3 µM, pH 7.4", "microsomal CLint": "220 µL/min/mg"}
{"SMILES": "O=S(=O)(c1ccc(-c2ccc3ncccc3c2)cc1)N1CCOCC1", "microsomal CLint": "13.3 µL/min/mg"}
{"SMILES": "c1ccc(-c2nc(NCc3nccs3)c3ccccc3n2)nc1", "microsomal CLint": "36 µL/min/mg"}
{"SMILES": "COc1cc2[nH]c(C)c(-c3cc4ccccc4o3)c(=O)c2cc1Cl", "conditions": "1 µM", "microsomal CLint": "29 µL/min/mg"}
{"SMILES": "Cn1cc(-c2nc(N3CCC(c4ccccn4)C3)c3ccccc3n2)cn1 (stereo not shown)", "microsomal CLint": "118 µL/min/mg"}
{"SMILES": "Cc1cc(Nc2ccc(C(F)(F)F)cc2)n2nc(C(F)(F)F)nc2n1", "conditions": "1 µM, pH 7.4", "microsomal CLint": "< 6 µL/min/mg"}
{"SMILES": "N#CC1CCN(c2nc(-c3ccccn3)nc3ccccc23)C1 (stereo not shown)", "microsomal CLint": "45 µL/min/mg"}
{"SMILES": "O=S(=O)(c1ccc(-c2ccc3nccc(Nc4cncs4)c3c2)cc1)N1CCOCC1", "microsomal CLint": "29.5 µL/min/mg"}
{"SMILES": "COc1cc2[nH]c(C)c(-c3ccc(C(C)C)cc3)c(=O)c2cc1Cl", "conditions": "1 µM", "microsomal CLint": "34 µL/min/mg"}
{"SMILES": "c1ccc(C2CCN(c3nc(-c4ccco4)nc4ccccc34)C2)nc1 (stereo not shown)", "microsomal CLint": "149 µL/min/mg"}
{"SMILES": "C[C@H](C(=O)NC1Cc2ccccc2C1)c1ccccc1", "conditions": "1 µM, 1 h", "microsomal CLint": "15 µL/min/mg"}
{"SMILES": "COc1cc2[nH]c(C)c(-c3ccc(F)cc3)c(=O)c2cc1Cl", "conditions": "1 µM", "microsomal CLint": "31 µL/min/mg"}
{"SMILES": "COc1cccnc1-c1nc2ccccn2c1Nc1ccc(F)cc1", "conditions": "3 µM, pH 7.4", "microsomal CLint": "19 µL/min/mg"}
{"SMILES": "COc1cc2[nH]c(C)c(-c3ccc(C(C)=O)cc3)c(=O)c2cc1Cl", "conditions": "1 µM", "microsomal CLint": "11 µL/min/mg"}
{"SMILES": "Cn1ccnc1CNc1nc(-c2ccccn2)nc2ccccc12", "microsomal CLint": "24 µL/min/mg"}
{"SMILES": "CC(C)(C)[Si](C)(C)OCCCN(c1ccc(F)cc1)c1c(-c2ccccn2)nc2ccccn12", "conditions": "3 µM, pH 7.4", "microsomal CLint": "> 300 µL/min/mg"}
{"SMILES": "COc1cc2[nH]c(C)c(-c3ccc(F)cc3F)c(=O)c2cc1Cl", "conditions": "1 µM", "microsomal CLint": "9 µL/min/mg"}
